Measurements reported in ChEMBL document CHEMBL2424625, “Synthesis and structure-activity relationships of novel indazolyl glucocorticoid receptor partial agonists” (Bioorg Med Chem Lett, 2013).
Active and inactive are the calls of the source. The calls are words filed in the database; no cut-off is given here.

Columns and labels:
[1] = biological target: T1, Glucocorticoid receptor (Homo sapiens) (UniProt P04150); assay: Transrepression activity at glucocorticoid receptor in human A549 cells assessed as inhibition of PMA-stimulated AP1 response element by luciferase reporter gene assay relative to dexamethasone; format: cell-based
T1 sequence (whole entry): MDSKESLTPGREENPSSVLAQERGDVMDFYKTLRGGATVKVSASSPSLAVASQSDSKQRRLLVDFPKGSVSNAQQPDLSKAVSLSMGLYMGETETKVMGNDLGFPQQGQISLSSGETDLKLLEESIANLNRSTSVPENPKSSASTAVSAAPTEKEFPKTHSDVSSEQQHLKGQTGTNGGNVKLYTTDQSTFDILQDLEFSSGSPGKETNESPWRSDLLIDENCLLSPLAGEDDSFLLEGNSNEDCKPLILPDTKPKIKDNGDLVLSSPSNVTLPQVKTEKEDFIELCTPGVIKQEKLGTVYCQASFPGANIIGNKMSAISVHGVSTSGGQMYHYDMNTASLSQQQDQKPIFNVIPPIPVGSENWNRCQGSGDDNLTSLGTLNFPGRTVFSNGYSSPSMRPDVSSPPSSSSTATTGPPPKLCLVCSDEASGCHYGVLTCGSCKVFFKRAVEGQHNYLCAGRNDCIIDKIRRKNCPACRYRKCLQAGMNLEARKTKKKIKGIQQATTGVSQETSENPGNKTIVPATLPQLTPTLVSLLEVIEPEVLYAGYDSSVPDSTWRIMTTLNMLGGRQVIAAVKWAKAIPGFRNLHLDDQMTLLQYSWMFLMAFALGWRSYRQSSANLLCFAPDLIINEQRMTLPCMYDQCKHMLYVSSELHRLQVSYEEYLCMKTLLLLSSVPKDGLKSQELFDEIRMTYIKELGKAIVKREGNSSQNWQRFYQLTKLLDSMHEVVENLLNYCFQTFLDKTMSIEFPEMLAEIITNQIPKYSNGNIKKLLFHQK
Method in brief: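 Transrepression of AP-1 was run in A549 lung epithelial cells. […] Values are means of two or more experiments in triplicate.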

[2] = biological target: T1, Glucocorticoid receptor (Homo sapiens); assay: Transactivation activity at glucocorticoid receptor ligand binding domain (unknown origin) expressed in human Hela cells co-expressing GAL4 DNA binding domain assessed as NP-1-stimulated GRE activation by luciferase reporter gene assay relative to dexamethasone; format: cell-based
Method in brief: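 HeLa line (NP-1) stably transfected with a GR-LBD chimera cloned into a GAL4 luciferase reporter was run in agonist mode. Direct GR-LBD activation was read as increased luciferase activity. […] Values are means of two or more experiments in triplicate.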

[3] = biological target: T2, Glucocorticoid receptor (Homo sapiens, UniProt P04150); assay: Binding affinity to glucocorticoid receptor (unknown origin) by fluorescence assay
T2 sequence (P04150 whole entry): T1 sequence (whole entry)

[4] = biological target: T2, Glucocorticoid receptor; assay: Transrepression activity at glucocorticoid receptor in human A549 cells assessed as inhibition of IL1beta-stimulated NFkappaB-dependent E-selectin transcription by luciferase reporter gene assay; format: cell-based
[5] = biological target: T2, Glucocorticoid receptor; assay: Transrepression activity at glucocorticoid receptor in human A549 cells assessed as inhibition of PMA-stimulated AP1 response element by luciferase reporter gene assay; format: cell-based
[6] = biological target: T2, Glucocorticoid receptor; assay: Transactivation activity at glucocorticoid receptor ligand binding domain (unknown origin) expressed in human Hela cells co-expressing GAL4 DNA binding domain assessed as NP-1-stimulated GRE activation by luciferase reporter gene assay; format: cell-based
[7] = biological target: T1, Glucocorticoid receptor (Homo sapiens); assay: Transrepression activity at glucocorticoid receptor in human A549 cells assessed as inhibition of IL1beta-stimulated NFkappaB-dependent E-selectin transcription by luciferase reporter gene assay relative to dexamethasone; format: cell-based
Method in brief: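 In A549 lung epithelial cells, NFkB activity was induced with IL-1β (0.5 ng/ml). Inhibition was quantitated as decreased luciferase activity. […] Values are means of two or more experiments in triplicate.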

[8] = biological target: T1, Glucocorticoid receptor (Homo sapiens); assay: Partial agonist activity at glucocorticoid receptor (unknown origin) by fluorescence assay

Row | Efficacy [1] [%] | Efficacy [2] [%] | Ki [3] [nM] | EC50 [4] [nM] | EC50 [5] [nM] | EC50 [6] [nM] | Efficacy [7] [%] | Activity [8] | SMILES
1 | 88 | 102 | – | – | – | – | – | – | CC(CNC(=O)CC(F)(F)F)[C@@H](c1ccccc1)c1ccc2c(cnn2-c2ccc(F)cc2)c1 (stereo in doubt; 3i) [listing 1 of 2 here]
2 | 100 | 86 | 3.6 | 11.3 | 25 | 126 | 94 | – | CC(C)C[C@@H](c1ccc2c(cnn2-c2ccc(F)cc2)c1)C(C)(C)CNC(=O)NC(C)(C)C
3 | 66 | – | 10.2 | 393 | 252 | > 10000 | 55 | – | CC(C)(CNC(=O)NCC(F)(F)F)[C@@H](c1ccccc1)c1ccc2c(cnn2-c2ccc(F)cc2)c1
4 | 96 | 111 | 0.87 | 1.8 | 4.3 | 12.8 | 100 | – | CCS(=O)(=O)NCC(C)[C@@H](c1ccccc1)c1ccc2c(cnn2-c2ccc(F)cc2)c1 (stereo partly drawn)
5 | 97 | 112 | 1.34 | 0.66 | 5.2 | 26 | 105 | – | CC(CNS(=O)(=O)CC(F)(F)F)[C@@H](c1ccccc1)c1ccc2c(cnn2-c2ccc(F)cc2)c1 (stereo partly drawn)
6 | 62 | – | 1.9 | 138 | 215 | > 10000 | 46 | – | CC(C)(C)CC(=O)NCC(C)(C)[C@@H](c1ccccc1)c1ccc2c(cnn2-c2ccc(F)cc2)c1
7 | 100 | 25 | 2 | 23 | 78 | 394 | 80 | Active | CC(C)(C)C(=O)NCC(C)(C)[C@@H](c1ccccc1)c1ccc2c(cnn2-c2ccc(F)cc2)c1
8 | 86 | 32 | 0.53 | 19.1 | 20.5 | 148 | 97 | – | CC(C)(CNS(C)(=O)=O)[C@@H](c1ccccc1)c1ccc2c(cnn2-c2ccc(F)cc2)c1
9 | 44 | – | 1.74 | 124 | 725 | > 10000 | 39 | – | CC(C)(CNC(=O)C(F)(F)F)[C@@H](c1ccccc1)c1ccc2c(cnn2-c2ccc(F)cc2)c1
10 | 76 | 19 | 1.15 | 29.3 | 26.8 | 261 | 82 | – | CC(C)(CNS(=O)(=O)C1CC1)[C@@H](c1ccccc1)c1ccc2c(cnn2-c2ccc(F)cc2)c1
11 | 86 | 58 | 1.42 | 87 | 118 | 501 | 85 | – | CC(C)C[C@@H](c1ccc2c(cnn2-c2ccc(F)cc2)c1)C(C)(C)CNC(=O)NCC(F)(F)F
12 | 66 | – | 1.51 | 86 | 143 | > 10000 | 63 | – | CCCS(=O)(=O)NCC(C)(C)[C@@H](c1ccccc1)c1ccc2c(cnn2-c2ccc(F)cc2)c1
13 | 84 | 52 | – | – | – | – | – | – | CC(CNC(=O)CC(F)(F)F)[C@@H](c1ccccc1)c1ccc2c(cnn2-c2ccc(F)cc2)c1 (single isomer, unassigned) [listing 1 of 2 here]
14 | 84 | 19 | 0.72 | 15.6 | 28.8 | 214 | 87 | – | CCS(=O)(=O)NCC(C)(C)[C@@H](c1ccccc1)c1ccc2c(cnn2-c2ccc(F)cc2)c1
15 | 33 | 100 | – | – | 2520 | 977 | – | – | CC(C)(CNC(=O)Cc1ccccc1)[C@@H](c1ccccc1)c1ccc2c(cnn2-c2ccc(F)cc2)c1
16 | 100 | 101 | 0.93 | 1.4 | 8.4 | 24 | 105 | – | CC(CNS(C)(=O)=O)[C@@H](c1ccccc1)c1ccc2c(cnn2-c2ccc(F)cc2)c1 (stereo partly drawn)
17 | – | – | 2.4 | – | 7.5 | 20.7 | – | – | CC(CNC(=O)CC(F)(F)F)[C@@H](c1ccccc1)c1ccc2c(cnn2-c2ccc(F)cc2)c1 (stereo in doubt; 3i) [listing 2 of 2 here]
18 | – | – | 2.4 | 1150 | > 5000 | – | 58 | – | CC(=O)NCC(C)(C)[C@@H](c1ccccc1)c1ccc2c(cnn2-c2ccc(F)cc2)c1
19 | 101 | 81 | 1.3 | 38 | 61 | 262 | 96 | – | CC(C)C[C@@H](c1ccc2c(cnn2-c2ccc(F)cc2)c1)C(C)(C)CNC(=O)CC(F)(F)F
20 | – | – | 2.3 | – | 52 | 374 | – | – | CC(CNC(=O)CC(F)(F)F)[C@@H](c1ccccc1)c1ccc2c(cnn2-c2ccc(F)cc2)c1 (single isomer, unassigned) [listing 2 of 2 here]
